Among the data in ChEMBL document CHEMBL3259672, “Design, synthesis, and biological evaluation of O-2-modified indenoisoquinolines as dual topoisomerase I-tyrosyl-DNA phosphodiesterase I inhibitors” (J Med Chem, 2014) are GI50, inhibition and IC50 values, retold here.

Experiment [1] is described as follows: Growth inhibition of human OVCAR3 cells after 48 hrs by SRB assay. Type of experiment: functional. The note with it: OVCAR-3, 48 h. An outline of the steps: (§1)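 NCI60 screen. Cells were exposed to 100, 10, 1, 0.1 and 0.01 μM for 48 h, then stained with sulforhodamine B and read by optical density. Percent growth relative to control was plotted against log concentration. […] Where a standard error is given, values are the mean of two determinations.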
A general note: Sulforhodamine B stains cellular protein and so reports cell mass.

The test system of the next experiment is SN12C. The experiment is described as follows: Growth inhibition of human SN12C cells after 48 hrs by SRB assay. Type of experiment: functional. In a few lines: as §1
A further experiment relates to HOP-62. Briefly: Growth inhibition of human HOP62 cells after 48 hrs by SRB assay. Type of experiment: functional. The note with it: HOP-62, 48 h. In a few lines:
as §1

A short description of experiment [2]: Growth inhibition of human UACC62 cells after 48 hrs by SRB assay. Type of experiment: functional. The note with it: UACC-62, 48 h. In a few lines:
as §1

Experiment [3] deals with T1, DNA topoisomerase 1 (Homo sapiens) (UniProt P11387).
T1 sequence (whole entry): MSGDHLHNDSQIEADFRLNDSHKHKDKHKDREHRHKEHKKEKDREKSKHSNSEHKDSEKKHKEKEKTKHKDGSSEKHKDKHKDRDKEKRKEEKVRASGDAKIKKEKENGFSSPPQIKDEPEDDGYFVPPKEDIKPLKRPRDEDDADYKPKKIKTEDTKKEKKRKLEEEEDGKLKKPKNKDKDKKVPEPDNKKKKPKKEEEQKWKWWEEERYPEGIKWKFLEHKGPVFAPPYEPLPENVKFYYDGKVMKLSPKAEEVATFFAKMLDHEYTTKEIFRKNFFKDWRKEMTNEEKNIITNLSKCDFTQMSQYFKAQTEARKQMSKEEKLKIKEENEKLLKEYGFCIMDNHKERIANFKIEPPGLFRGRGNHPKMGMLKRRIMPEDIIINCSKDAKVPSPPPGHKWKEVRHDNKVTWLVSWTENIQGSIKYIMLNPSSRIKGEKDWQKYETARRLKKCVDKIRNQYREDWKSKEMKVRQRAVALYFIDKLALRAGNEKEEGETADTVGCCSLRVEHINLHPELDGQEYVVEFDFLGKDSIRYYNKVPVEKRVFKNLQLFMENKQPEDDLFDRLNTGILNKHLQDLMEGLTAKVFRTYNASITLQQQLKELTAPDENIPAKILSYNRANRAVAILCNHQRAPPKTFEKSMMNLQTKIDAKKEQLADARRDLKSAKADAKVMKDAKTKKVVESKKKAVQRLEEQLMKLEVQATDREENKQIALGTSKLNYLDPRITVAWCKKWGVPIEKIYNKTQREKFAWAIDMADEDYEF
The experiment is described as follows: Inhibition of human recombinant topoisomerase 1-mediated 117 bp DNA cleavage by agarose gel electrophoresis. Particulars: in the assay text read “denaturing PAGE” for “agarose gel electrophoresis”. An outline of the steps: (§2)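 Human recombinant Top1 was purified from baculovirus. Compound was tested at 0.1, 1, 10 and 100 μM for 20 min at 25 °C. Reactions were stopped with SDS (0.5% final) and run on 20% denaturing PAGE with phosphoimager read-out. Activity was graded semiquantitatively.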

Experiment [4] in a line: Growth inhibition of human SF539 cells after 48 hrs by SRB assay. Type of experiment: functional. The note with it: SF-539, 48 h. An outline of the steps: as §1
In the next experiment the test system is DU-145. The experiment is described as follows: Growth inhibition of human DU145 cells after 48 hrs by SRB assay. Type of experiment: functional. The note with it: DU-145, 48 h. In a few lines: as §1
Another experiment concerns MCF7. Briefly: Growth inhibition of human MCF7 cells after 48 hrs by SRB assay. Type of experiment: functional. The note with it: MCF7, 48 h. In a few lines: as §1
The subject of a further experiment is HCT-116. The experiment is described as follows: Growth inhibition of human HCT116 cells after 48 hrs by SRB assay. The note with it: HCT-116, 48 h. Type of experiment: functional. In a few lines: as §1
Experiment [5] has as its target Tyrosyl-DNA phosphodiesterase 1 (Homo sapiens, UniProt Q9NUW8). Briefly: Inhibition of recombinant TDP1(unknown origin) using 5'-[32P]-single stranded N14Y DNA oligonucleotide after 15 mins by […]. In a few lines:
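A 5′-32P-labeled single-stranded oligonucleotide with 3′ phosphotyrosine (N14Y) was incubated with 5 pM recombinant TDP1 for 15 min at room temperature. Loss of the N14P product band on the gel marks inhibition.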

Experiment [6] addresses T1, DNA topoisomerase 1 (Homo sapiens). The experiment is described as follows: Inhibition of human recombinant topoisomerase 1-mediated 117 bp DNA cleavage at 0.1 to 100 uM by agarose gel electrophoresis. Particulars: in the assay text read “denaturing PAGE” for “agarose gel electrophoresis”. An outline of the steps:
as §2

Active and inactive are the calls of the source. The rule behind the calls is not given here.

Tyrosyl-DNA phosphodiesterase 1, sequence (Q9NUW8 whole entry): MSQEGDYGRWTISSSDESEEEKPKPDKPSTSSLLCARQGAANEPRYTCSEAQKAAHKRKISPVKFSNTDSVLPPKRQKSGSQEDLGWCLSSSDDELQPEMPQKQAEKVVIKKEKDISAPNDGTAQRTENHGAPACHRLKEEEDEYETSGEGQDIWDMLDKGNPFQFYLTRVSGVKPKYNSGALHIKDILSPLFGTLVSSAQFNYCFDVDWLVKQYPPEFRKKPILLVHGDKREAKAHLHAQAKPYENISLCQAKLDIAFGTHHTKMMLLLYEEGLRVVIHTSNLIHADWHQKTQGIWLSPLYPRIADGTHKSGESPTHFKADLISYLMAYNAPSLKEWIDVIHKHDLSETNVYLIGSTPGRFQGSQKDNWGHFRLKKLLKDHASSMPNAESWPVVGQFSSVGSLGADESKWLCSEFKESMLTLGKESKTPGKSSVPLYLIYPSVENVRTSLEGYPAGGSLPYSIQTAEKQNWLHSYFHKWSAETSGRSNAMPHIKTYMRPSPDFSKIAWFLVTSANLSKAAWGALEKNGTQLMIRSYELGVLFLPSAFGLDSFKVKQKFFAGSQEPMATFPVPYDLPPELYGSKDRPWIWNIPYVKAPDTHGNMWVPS

The term GI50 denotes the concentration giving 50% growth inhibition. Low readings indicate greater sensitivity of the cells, high ones lower sensitivity of the cells. In the case of `COc1cc2c(=O)n(CCCN3CCOCC3)c3c(c2cc1OCCCN)C(=O)c1cc2c(cc1-3)OCO2`, the GI50 in experiment [1] was 0.4 µM; with SN12C, 0.3 µM; in the experiment on HOP-62, 0.3 µM; in experiment [2], 0.3 µM; in [4], 0.2 µM; in the experiment with DU-145, 0.3 µM. The inhibition entry in experiment [3] is “inactive”.
For the compound `COc1cc2c(=O)n(CCCN3CCOCC3)c3c(c2cc1O)C(=O)c1cc2c(cc1-3)OCO2`, the GI50 is 0.9 µM in experiment [1]; 0.2 µM in the experiment on SN12C; 0.1 µM in the experiment on MCF7; 0.3 µM in the experiment with HOP-62; 0.3 µM in experiment [2]; 0.39 µM in the experiment with HCT-116. Besides, the GI50 (in experiment [4]; in the experiment on DU-145) was 0.3 µM throughout. Further, the inhibition entry in experiment [3] is “Active”.
`CCNCCCOc1cc2c3c(n(CCCN4CCOCC4)c(=O)c2cc1OC)-c1cc2c(cc1C3=O)OCO2`: in experiment [5], the inhibition result was “Dose-dependent effect”. Also, the inhibition entry in [6] is “Active”.
On to `COc1cc2c(=O)n(CCCN3CCOCC3)c3c(c2cc1OCCCN1CCCC1)C(=O)c1cc2c(cc1-3)OCO2`, for which the GI50 was 1.2 µM in [1]; 0.1 µM in the experiment with MCF7; 0.3 µM in experiment [2]; 0.2 µM in [4]; 0.04 µM with DU-145. For the same compound, the inhibition entry in experiment [6] is “Active”.
Regarding `COc1cc2c3c(n(C)c(=O)c2cc1OC)-c1cc2c(cc1C3=O)OCO2`, the GI50 in [1] was 73 µM; in the experiment with SN12C it was 68 µM; with HOP-62 it was 1.3 µM; in experiment [2], 4.2 µM; in the experiment with HCT-116, 35 µM; with DU-145 it was 37 µM.
As a reminder, the IC50 is the concentration that gives 50% inhibition. Take `COc1cc2c(=O)n(CCCN3CCOCC3)c3c(c2cc1OCCCN1CCN(C)CC1)C(=O)c1cc2c(cc1-3)OCO2`: in experiment [5], the IC50 is more than 111 µM and the inhibition result is “Dose-dependent effect”. The inhibition entry in [6] was “Active”.
For `COc1cc2c(=O)n(CCCN3CCOCC3)c3c(c2cc1OCCCN1CCCCC1)C(=O)c1cc2c(cc1-3)OCO2`, the GI50 in experiment [1] was 5.4 µM; in the experiment on SN12C it was 0.4 µM; in the experiment with MCF7, 0.04 µM; with HOP-62 it was 0.3 µM; in experiment [2], 9.6 µM; with HCT-116, 1.1 µM. The GI50 is 0.03 µM in experiment [4] and 0.2 µM with DU-145. Further, the inhibition entry in experiment [5] is “Dose-dependent effect”. In addition, the inhibition result in experiment [6] was “Active”.
Take `C=CCOc1cc2c3c(n(CCCN4CCOCC4)c(=O)c2cc1OC)-c1cc2c(cc1C3=O)OCO2`: the GI50 was 0.3 µM in experiment [1]; less than 0.01 µM with SN12C; less than 0.01 µM in the experiment on MCF7; less than 0.01 µM with HOP-62; less than 0.01 µM in [2]; 0.01 µM in experiment [4]. For the same compound, the GI50 with DU-145 is less than 0.01 µM. In experiment [5], the IC50 is more than 111 µM. For the same compound, the inhibition entry in [3] is “inactive”.
With `COc1cc2c(=O)n(CCCN3CCOCC3)c3c(c2cc1OCCCN(C)C)C(=O)c1cc2c(cc1-3)OCO2`, the inhibition entry in experiment [5] is “Dose-dependent effect”. In experiment [6], the inhibition result is “Active”.
Regarding `COc1cc2c(=O)n(CCCN3CCOCC3)c3c(c2cc1OCC(=O)NN)C(O)c1cc2c(cc1-3)OCO2` (configuration not stated), in experiment [5], the IC50 was more than 111 µM. Also, the inhibition result in experiment [3] is “inactive”.
`COc1cc2c3c(n(CCCNCCO)c(=O)c2cc1OC)-c1cc2c(cc1C3=O)OCO2` [LMP-744] registered a GI50 in [4] of 0.04 µM.
With `COC(=O)COc1cc2c3c(n(CCCN4CCOCC4)c(=O)c2cc1OC)-c1cc2c(cc1C3=O)OCO2`, the GI50 in experiment [1] was determined as 5.8 µM; in the experiment on SN12C, 0.8 µM; with MCF7 it was 0.4 µM; with HOP-62 it was 0.1 µM; in experiment [2] it was 1 µM; in the experiment with HCT-116, 1.1 µM. Besides, the GI50 came out at 0.1 µM in [4] and 0.9 µM in the experiment with DU-145. In addition, the IC50 in experiment [5] is more than 111 µM. In [3], the inhibition result is “Active”.
As for `COc1cc2c(=O)n(CCCN3CCOCC3)c3c(c2cc1OCCCN1CCOCC1)C(=O)c1cc2c(cc1-3)OCO2`, the GI50 in experiment [1] worked out at 0.7 µM; with SN12C, 0.1 µM; in the experiment on MCF7, 0.02 µM; in the experiment with HOP-62 it was 0.03 µM; in [2], 0.2 µM; in the experiment on HCT-116, 0.1 µM. Moreover, the GI50 amounted to 0.1 µM in [4] and 0.02 µM in the experiment on DU-145. For the same compound, the IC50 in experiment [5] is more than 111 µM. In addition, the inhibition entry in [3] is “Active”.
